In ChEMBL document CHEMBL4190362, “Synthesis, biological evaluation and quantitative structure-active relationships of 1,3-thiazolidin-4-one derivatives. A promising chemical scaffold endowed with high antifungal potency and low cytotoxicity” (Eur J Med Chem, 2017):

What was measured:
Type in all cases: functional
Staphylococcus warneri = assay: Antibacterial activity against Staphylococcus warneri assessed as inhibition of microbial growth incubated for 18 to 22 hrs by broth microdilution method
Procedure, shortened: (§1)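 Broth microdilution in Mueller-Hinton II broth following NCCLS recommendations; compounds dissolved in DMSO.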

Nakaseomyces glabratus = assay: Antifungal activity against Candida glabrata clinical isolates assessed as inhibition of microbial growth incubated for 24 hrs by broth microdilution method
Procedure, shortened: (§2)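 Twenty-two clinical Candida isolates (8 C. albicans, 4 C. glabrata, 3 C. tropicalis, 3 C. krusei, 2 C. parapsilosis, 2 C. sake) were identified by colony morphology and biochemistry and subcultured at 35 °C for purity. Compounds were dissolved in DMSO and tested by broth microdilution in Sabouraud dextrose broth per NCCLS/CLSI/EUCAST guidance. Values are geometric mean MIC per species (µg/mL).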

Staphylococcus aureus = assay: Antibacterial activity against Staphylococcus aureus assessed as inhibition of microbial growth incubated for 18 to 22 hrs by broth microdilution method; procedure, shortened: as §1
Pichia kudriavzevii = assay: Antifungal activity against Candida krusei clinical isolates assessed as inhibition of microbial growth incubated for 24 hrs by broth microdilution method; procedure, shortened: as §2
Proteus mirabilis = assay: Antibacterial activity against Proteus mirabilis assessed as inhibition of microbial growth incubated for 18 to 22 hrs by broth microdilution method; procedure, shortened: as §1
Escherichia coli = assay: Antibacterial activity against Escherichia coli assessed as inhibition of microbial growth incubated for 18 to 22 hrs by broth microdilution method; procedure, shortened: as §1
Enterococcus faecalis = assay: Antibacterial activity against Streptococcus faecalis assessed as inhibition of microbial growth incubated for 18 to 22 hrs by broth microdilution method; procedure, shortened: as §1
Klebsiella oxytoca = assay: Antibacterial activity against Klebsiella oxytoca assessed as inhibition of microbial growth incubated for 18 to 22 hrs by broth microdilution method; procedure, shortened: as §1
Candida parapsilosis = assay: Antifungal activity against Candida parapsilosis clinical isolates assessed as inhibition of microbial growth incubated for 24 hrs by broth microdilution method; settings: Lodderomyces parapsilosis; procedure, shortened: as §2
[Candida] sake = Antifungal activity against Candida sake clinical isolates assessed as inhibition of microbial growth incubated for 24 hrs by broth microdilution method; settings: Fermentozyma sake; procedure, shortened: as §2
Enterobacter = assay: Antibacterial activity against Enterobacter spp. assessed as inhibition of microbial growth incubated for 18 to 22 hrs by broth microdilution method; procedure, shortened: as §1
Candida tropicalis = assay: Antifungal activity against Candida tropicalis clinical isolates assessed as inhibition of microbial growth incubated for 24 hrs by broth microdilution method; procedure, shortened: as §2
Candida albicans = assay: Antifungal activity against Candida albicans clinical isolates assessed as inhibition of microbial growth incubated for 24 hrs by broth microdilution method; procedure, shortened: as §2

SMILES	MIC (Staphylococcus warneri)	MIC (Nakaseomyces glabratus)	MIC (Staphylococcus aureus)	MIC (Pichia kudriavzevii)	MIC (Proteus mirabilis)	MIC (Escherichia coli)	MIC (Enterococcus faecalis)	MIC (Klebsiella oxytoca)	MIC (Candida parapsilosis)	MIC ([Candida] sake)	MIC (Enterobacter)	MIC (Candida tropicalis)	MIC (Candida albicans)
CCCCCC/C(C)=N\N=C1\SCC(=O)N1Cc1ccccc1	≥ 256 µg/mL	8 µg/mL	≥ 256 µg/mL	16 µg/mL	≥ 256 µg/mL	≥ 256 µg/mL	≥ 256 µg/mL	≥ 256 µg/mL	16 µg/mL	16 µg/mL	≥ 256 µg/mL	16 µg/mL	8 µg/mL
CCCCC/C(C)=N\N=C1\SCC(=O)N1Cc1ccccc1	≥ 256 µg/mL	8 µg/mL	≥ 256 µg/mL	16 µg/mL	≥ 256 µg/mL	≥ 256 µg/mL	≥ 256 µg/mL	≥ 256 µg/mL	16 µg/mL	16 µg/mL	≥ 256 µg/mL	16 µg/mL	8 µg/mL
O=C1CS/C(=N/N=C2CCCC2)N1Cc1ccccc1	≥ 256 µg/mL	8 µg/mL	≥ 256 µg/mL	16 µg/mL	≥ 256 µg/mL	≥ 256 µg/mL	≥ 256 µg/mL	≥ 256 µg/mL	16 µg/mL	16 µg/mL	≥ 256 µg/mL	16 µg/mL	8 µg/mL
CC(C)=C/C(C)=N\N=C1\SCC(=O)N1Cc1ccccc1	≥ 256 µg/mL	2 µg/mL	≥ 256 µg/mL	8 µg/mL	≥ 256 µg/mL	≥ 256 µg/mL	≥ 256 µg/mL	≥ 256 µg/mL	8 µg/mL	8 µg/mL	≥ 256 µg/mL	128 µg/mL	128 µg/mL
CCCC/C(C)=N\N=C1\SCC(=O)N1Cc1ccccc1	≥ 256 µg/mL	2 µg/mL	≥ 256 µg/mL	2 µg/mL	≥ 256 µg/mL	≥ 256 µg/mL	≥ 256 µg/mL	≥ 256 µg/mL	2 µg/mL	4 µg/mL	≥ 256 µg/mL	2 µg/mL	2 µg/mL
O=C1CS/C(=N/N=C2CCCCCC2)N1Cc1ccccc1	≥ 256 µg/mL	256 µg/mL	≥ 256 µg/mL	256 µg/mL	≥ 256 µg/mL	≥ 256 µg/mL	≥ 256 µg/mL	≥ 256 µg/mL	256 µg/mL	256 µg/mL	≥ 256 µg/mL	256 µg/mL	256 µg/mL
CC1CC/C(=N/N=C2/SCC(=O)N2Cc2ccccc2)C1 (centres undefined)	≥ 256 µg/mL	256 µg/mL	≥ 256 µg/mL	256 µg/mL	≥ 256 µg/mL	≥ 256 µg/mL	≥ 256 µg/mL	≥ 256 µg/mL	256 µg/mL	256 µg/mL	≥ 256 µg/mL	256 µg/mL	256 µg/mL
CC1CCC/C(=N/N=C2/SCC(=O)N2Cc2ccccc2)C1 (centres undefined)	≥ 256 µg/mL	8 µg/mL	≥ 256 µg/mL	4 µg/mL	≥ 256 µg/mL	≥ 256 µg/mL	≥ 256 µg/mL	≥ 256 µg/mL	4 µg/mL	4 µg/mL	≥ 256 µg/mL	8 µg/mL	8 µg/mL
C[C@@H]1[C@H](O)[C@@H](C)/C=C/C=C/C=C/C=C/C=C/C=C/C=C/[C@H](O[C@@H]2O[C@H](C)[C@@H](O)[C@H](N)[C@@H]2O)C[C@@H]2O[C@](O)(C[C@@H](O)C[C@@H](O)[C@H](O)CC[C@@H](O)C[C@@H](O)CC(=O)O[C@H]1C)C[C@H](O)[C@H]2C(=O)O [AMPHOTERICIN B]	–	4 µg/mL	–	4 µg/mL	–	–	–	–	2 µg/mL	2 µg/mL	–	2 µg/mL	4 µg/mL
OC(Cn1cncn1)(Cn1cncn1)c1ccc(F)cc1F [FLUCONAZOLE]	–	2 µg/mL	–	2 µg/mL	–	–	–	–	2 µg/mL	2 µg/mL	–	2 µg/mL	2 µg/mL
CC(=O)N1CCN(c2ccc(OCC3COC(Cn4ccnc4)(c4ccc(Cl)cc4Cl)O3)cc2)CC1 (centres undefined) [KETOCONAZOLE]	–	2 µg/mL	–	4 µg/mL	–	–	–	–	2 µg/mL	4 µg/mL	–	2 µg/mL	2 µg/mL
Clc1ccc(COC(Cn2ccnc2)c2ccc(Cl)cc2Cl)c(Cl)c1 (centres undefined) [MICONAZOLE]	–	4 µg/mL	–	4 µg/mL	–	–	–	–	4 µg/mL	2 µg/mL	–	2 µg/mL	2 µg/mL
Clc1ccc(C(Cn2ccnc2)OCc2ccsc2Cl)c(Cl)c1 (centres undefined) [TIOCONAZOLE]	–	4 µg/mL	–	8 µg/mL	–	–	–	–	8 µg/mL	4 µg/mL	–	8 µg/mL	8 µg/mL
